Reference: ChEMBL document CHEMBL1154229 (Bioorg Med Chem Lett, 2009)

Legend:
[1] = Clearance in rat at 1 mg/kg, iv and 2 mg/kg, po; type: ADME, organism-based; details: in vivo
Summary of the method: (§1)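 Rats dosed IV at 1 mg/kg (n = 2) and PO at 2 mg/kg (n = 3). Blood drug levels measured by LC/MS/MS after protein precipitation with acetonitrile.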

[2] = biological target: Sodium channel protein type 5 subunit alpha (Homo sapiens, UniProt Q14524); assay: Inhibition of Nav1.5 channel
[3] = biological target: Cytochrome P450 3A4 (Homo sapiens, UniProt P08684); assay: Inhibition of CYP3A4; type: ADME
[4] = biological target: Cytochrome P450 2D6 (Homo sapiens, UniProt P10635); assay: (§2) Inhibition of CYP2D6; type: ADME
[5] = biological target: T1, Bifunctional epoxide hydrolase 2 (Rattus norvegicus, UniProt P80299); assay: Inhibition of rat soluble epoxide hydrolase
T1 sequence (P80299 whole entry): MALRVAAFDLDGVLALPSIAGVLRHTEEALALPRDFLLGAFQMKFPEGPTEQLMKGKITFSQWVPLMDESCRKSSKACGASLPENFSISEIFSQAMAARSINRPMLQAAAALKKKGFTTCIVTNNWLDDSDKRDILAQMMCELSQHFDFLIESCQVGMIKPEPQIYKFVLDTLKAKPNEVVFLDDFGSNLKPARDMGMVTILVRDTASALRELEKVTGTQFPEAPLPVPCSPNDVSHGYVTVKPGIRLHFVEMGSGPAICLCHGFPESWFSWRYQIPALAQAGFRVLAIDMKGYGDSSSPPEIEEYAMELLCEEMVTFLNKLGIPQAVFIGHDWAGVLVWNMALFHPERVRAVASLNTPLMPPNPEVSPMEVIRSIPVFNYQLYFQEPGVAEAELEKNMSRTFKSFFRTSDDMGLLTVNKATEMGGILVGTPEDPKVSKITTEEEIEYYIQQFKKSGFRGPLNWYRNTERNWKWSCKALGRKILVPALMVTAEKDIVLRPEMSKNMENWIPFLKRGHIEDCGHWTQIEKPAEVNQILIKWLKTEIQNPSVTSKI

[6] = biological target: L-type calcium channel; assay: Inhibition of calcium channel diltiazem binding site
[7] = Inhibition of potassium channel IKr
[8] = Volume of distribution at steady state in rat at 1 mg/kg, iv and 2 mg/kg, po; type: ADME, organism-based; details: in vivo, read-out: Vdss; summary of the method: as §1
[9] = Half life in rat at 1 mg/kg, iv and 2 mg/kg, po; type: ADME, organism-based; details: in vivo; summary of the method: as §1
[10] = biological target: Cytochrome P450 2C9 (Homo sapiens, UniProt P11712); assay: Inhibition of CYP2C9; type: ADME
[11] = Bioavailability in rat at 1 mg/kg, iv and 2 mg/kg, po; type: ADME, organism-based; details: in vivo; summary of the method: as §1
[12] = biological target: T2, Epoxide hydrolase 1 (Homo sapiens, UniProt P07099); assay: Inhibition of human microsomal epoxide hydrolase
T2 sequence (P07099 whole entry): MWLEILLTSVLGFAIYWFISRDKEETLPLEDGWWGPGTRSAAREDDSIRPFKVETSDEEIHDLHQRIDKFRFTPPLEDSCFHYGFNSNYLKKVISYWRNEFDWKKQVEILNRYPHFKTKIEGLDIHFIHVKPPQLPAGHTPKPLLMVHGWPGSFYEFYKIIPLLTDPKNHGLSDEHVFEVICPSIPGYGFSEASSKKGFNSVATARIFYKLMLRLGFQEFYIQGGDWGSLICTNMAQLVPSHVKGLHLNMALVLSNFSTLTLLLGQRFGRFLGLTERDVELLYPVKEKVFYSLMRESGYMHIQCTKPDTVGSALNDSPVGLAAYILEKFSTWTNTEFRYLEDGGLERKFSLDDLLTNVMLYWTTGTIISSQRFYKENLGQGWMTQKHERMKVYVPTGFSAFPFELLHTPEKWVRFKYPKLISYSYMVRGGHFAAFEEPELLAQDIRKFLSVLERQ
Summary of the method: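 Human mEH used as the counterscreen enzyme. Values come from one or two experiments, each in triplicate, with repeats within 20%.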

[13] = biological target: T3, Bifunctional epoxide hydrolase 2 (Homo sapiens, UniProt P34913); assay: Inhibition of human soluble epoxide hydrolase in HEK293 cells assessed as DHET production; type: cell-based
T3 sequence (P34913 whole entry): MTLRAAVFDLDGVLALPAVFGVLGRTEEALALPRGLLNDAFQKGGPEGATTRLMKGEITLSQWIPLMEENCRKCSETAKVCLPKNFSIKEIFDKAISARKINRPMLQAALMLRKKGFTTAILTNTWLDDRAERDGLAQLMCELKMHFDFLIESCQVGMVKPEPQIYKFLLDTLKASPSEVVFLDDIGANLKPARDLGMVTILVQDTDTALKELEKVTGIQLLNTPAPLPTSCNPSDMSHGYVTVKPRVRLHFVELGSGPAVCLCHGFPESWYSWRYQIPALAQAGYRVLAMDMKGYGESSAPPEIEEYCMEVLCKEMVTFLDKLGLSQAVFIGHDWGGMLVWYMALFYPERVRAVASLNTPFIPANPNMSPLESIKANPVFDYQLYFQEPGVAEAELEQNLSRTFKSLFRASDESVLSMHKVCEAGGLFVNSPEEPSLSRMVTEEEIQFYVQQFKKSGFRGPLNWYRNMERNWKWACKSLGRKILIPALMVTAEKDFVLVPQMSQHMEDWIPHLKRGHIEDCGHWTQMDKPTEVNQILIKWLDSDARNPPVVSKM
Summary of the method: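 Whole-cell 14,15-DHET production assay in HEK293 cells, run with or without 10% human serum. Values come from one or two experiments, each in triplicate, with repeats within 20%.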

[14] = biological target: T3, Bifunctional epoxide hydrolase 2; assay: Inhibition of human soluble epoxide hydrolase
[15] = biological target: CYP2D6 (Homo sapiens, UniProt P10635); assay: as §2; type: ADME
CYP2D6, sequence (P10635 whole entry): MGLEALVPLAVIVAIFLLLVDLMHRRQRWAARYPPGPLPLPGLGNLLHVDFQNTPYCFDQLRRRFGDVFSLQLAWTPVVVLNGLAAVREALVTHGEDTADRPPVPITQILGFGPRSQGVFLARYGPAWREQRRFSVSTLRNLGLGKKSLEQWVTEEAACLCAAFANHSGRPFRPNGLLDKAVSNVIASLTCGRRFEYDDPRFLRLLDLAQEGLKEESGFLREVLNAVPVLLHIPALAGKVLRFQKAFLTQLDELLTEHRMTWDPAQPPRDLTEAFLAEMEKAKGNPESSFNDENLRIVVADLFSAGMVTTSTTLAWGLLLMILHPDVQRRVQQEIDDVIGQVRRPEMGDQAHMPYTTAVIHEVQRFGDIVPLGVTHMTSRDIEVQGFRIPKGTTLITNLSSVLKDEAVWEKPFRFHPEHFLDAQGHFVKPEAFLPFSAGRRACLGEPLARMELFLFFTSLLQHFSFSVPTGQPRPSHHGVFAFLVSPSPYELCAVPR

Cytochrome P450 2C9, sequence (P11712 whole entry): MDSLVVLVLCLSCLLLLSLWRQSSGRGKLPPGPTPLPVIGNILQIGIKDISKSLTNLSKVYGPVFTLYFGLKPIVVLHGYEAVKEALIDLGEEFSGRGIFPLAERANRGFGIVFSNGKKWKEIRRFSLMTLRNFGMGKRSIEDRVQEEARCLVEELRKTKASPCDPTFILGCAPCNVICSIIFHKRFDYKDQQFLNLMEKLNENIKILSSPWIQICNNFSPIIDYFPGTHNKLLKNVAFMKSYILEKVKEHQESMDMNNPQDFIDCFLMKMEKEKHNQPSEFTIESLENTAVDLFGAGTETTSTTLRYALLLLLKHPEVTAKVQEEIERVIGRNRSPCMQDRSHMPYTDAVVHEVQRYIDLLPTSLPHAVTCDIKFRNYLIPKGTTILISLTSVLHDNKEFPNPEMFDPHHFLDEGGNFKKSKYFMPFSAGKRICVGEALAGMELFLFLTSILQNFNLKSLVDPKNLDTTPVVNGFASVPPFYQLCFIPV
Cytochrome P450 2D6, sequence (P10635 whole entry): as the sequence (P10635 whole entry) above
Sodium channel protein type 5 subunit alpha, sequence (Q14524 whole entry): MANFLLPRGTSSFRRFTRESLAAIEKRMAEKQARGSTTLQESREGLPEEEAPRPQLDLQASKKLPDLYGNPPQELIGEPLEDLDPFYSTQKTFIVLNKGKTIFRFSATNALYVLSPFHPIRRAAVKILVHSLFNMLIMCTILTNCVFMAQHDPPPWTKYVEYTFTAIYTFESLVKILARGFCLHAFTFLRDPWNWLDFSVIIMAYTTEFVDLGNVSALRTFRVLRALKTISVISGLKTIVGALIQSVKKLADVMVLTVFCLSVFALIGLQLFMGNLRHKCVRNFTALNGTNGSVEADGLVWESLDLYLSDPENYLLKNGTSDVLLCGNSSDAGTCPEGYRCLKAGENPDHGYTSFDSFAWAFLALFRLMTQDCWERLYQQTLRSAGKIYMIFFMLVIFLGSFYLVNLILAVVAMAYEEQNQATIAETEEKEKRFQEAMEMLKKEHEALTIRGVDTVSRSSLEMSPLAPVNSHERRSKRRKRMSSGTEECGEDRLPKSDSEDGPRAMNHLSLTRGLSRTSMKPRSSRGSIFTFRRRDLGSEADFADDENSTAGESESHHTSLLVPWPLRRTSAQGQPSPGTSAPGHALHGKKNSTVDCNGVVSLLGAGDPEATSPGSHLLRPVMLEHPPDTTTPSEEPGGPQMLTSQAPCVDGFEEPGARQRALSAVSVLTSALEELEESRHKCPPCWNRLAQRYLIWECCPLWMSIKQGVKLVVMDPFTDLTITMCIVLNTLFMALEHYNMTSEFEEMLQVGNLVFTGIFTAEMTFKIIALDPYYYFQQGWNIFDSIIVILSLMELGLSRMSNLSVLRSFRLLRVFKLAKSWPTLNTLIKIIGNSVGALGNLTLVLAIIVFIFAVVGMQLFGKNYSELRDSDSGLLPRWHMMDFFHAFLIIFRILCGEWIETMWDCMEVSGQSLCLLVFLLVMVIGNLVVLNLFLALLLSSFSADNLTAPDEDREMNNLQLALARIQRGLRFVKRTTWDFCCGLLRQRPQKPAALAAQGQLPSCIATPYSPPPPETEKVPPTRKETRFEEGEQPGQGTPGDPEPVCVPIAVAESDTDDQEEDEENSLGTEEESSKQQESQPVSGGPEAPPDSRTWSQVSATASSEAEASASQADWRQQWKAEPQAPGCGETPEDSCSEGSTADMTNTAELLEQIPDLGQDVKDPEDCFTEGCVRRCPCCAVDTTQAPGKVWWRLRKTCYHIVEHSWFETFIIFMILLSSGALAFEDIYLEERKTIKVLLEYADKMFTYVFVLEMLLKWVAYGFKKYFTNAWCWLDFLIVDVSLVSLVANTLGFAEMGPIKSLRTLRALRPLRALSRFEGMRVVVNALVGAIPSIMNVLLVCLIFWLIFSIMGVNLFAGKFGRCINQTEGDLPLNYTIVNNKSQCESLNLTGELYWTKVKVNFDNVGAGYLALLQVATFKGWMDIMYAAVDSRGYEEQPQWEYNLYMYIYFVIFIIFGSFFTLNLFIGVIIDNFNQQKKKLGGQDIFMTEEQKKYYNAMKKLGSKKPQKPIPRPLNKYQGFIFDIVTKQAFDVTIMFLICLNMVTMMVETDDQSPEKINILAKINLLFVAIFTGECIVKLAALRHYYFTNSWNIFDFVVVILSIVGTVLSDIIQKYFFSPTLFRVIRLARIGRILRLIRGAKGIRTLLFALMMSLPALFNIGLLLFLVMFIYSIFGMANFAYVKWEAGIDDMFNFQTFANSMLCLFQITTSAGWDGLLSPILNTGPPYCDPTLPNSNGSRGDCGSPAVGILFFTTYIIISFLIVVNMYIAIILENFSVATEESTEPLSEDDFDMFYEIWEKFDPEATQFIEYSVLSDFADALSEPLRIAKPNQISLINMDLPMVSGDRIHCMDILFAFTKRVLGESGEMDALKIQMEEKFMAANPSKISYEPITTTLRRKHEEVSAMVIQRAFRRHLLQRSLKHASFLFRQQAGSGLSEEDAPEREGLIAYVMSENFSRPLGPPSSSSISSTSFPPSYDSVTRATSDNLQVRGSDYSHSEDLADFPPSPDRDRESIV
Cytochrome P450 3A4, sequence (P08684 whole entry): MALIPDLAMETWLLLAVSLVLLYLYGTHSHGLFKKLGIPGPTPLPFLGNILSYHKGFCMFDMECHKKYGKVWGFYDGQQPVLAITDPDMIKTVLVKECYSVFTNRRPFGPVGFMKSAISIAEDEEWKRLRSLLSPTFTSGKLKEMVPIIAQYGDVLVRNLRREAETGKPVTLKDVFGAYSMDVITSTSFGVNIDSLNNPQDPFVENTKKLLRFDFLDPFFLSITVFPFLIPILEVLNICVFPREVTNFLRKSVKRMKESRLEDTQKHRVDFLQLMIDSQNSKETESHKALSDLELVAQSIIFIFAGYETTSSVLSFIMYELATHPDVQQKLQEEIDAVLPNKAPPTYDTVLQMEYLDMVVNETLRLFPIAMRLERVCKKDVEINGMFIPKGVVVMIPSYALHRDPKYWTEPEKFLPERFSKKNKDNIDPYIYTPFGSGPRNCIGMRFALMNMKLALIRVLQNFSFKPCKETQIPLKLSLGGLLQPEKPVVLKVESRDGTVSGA

SMILES | clearance [1] [mL/min/kg] | IC50 [2] [µM] | IC50 [3] [µM] | IC50 [4] [µM] | IC50 [5] [µM] | IC50 [6] [µM] | IC50 [7] [µM] | Vd [8] [L/kg] | half-life [9] [h] | IC50 [10] [µM] | bioavailability [11] [%] | IC50 [12] [µM] | IC50 [13] [µM] | IC50 [14] [µM] | IC50 [15] [µM]
O=C(O)CCC1(c2ccccc2)CCCN(C(=O)Nc2ccc(Cl)cc2)C1 (stereo in doubt; 2b) | 4 | > 10 | > 10 | > 10 | 0.076 | > 30 | > 30 | 0.8 | 3.2 | > 10 | 84 | > 100 | 0.004 | – | –
O=C(O)CCC1(c2ccc(C(F)(F)F)cc2)CCCN(C(=O)Nc2ccc(Cl)cc2)C1 (configuration not stated) | – | > 10 | > 10 | > 10 | 0.12 | > 30 | > 30 | – | – | > 10 | – | > 100 | < 0.001 | 0.005 | –
CC1(c2ccccc2)CCCN(C(=O)Nc2ccc(Cl)cc2)C1 (configuration not stated) | 43 | > 10 | < 10 | > 10 | 0.005 | 1.7 | 12 | 12 | 3.9 | > 10 | 13 | > 100 | < 0.001 | 0.001 | –
CC1(c2ccccc2)CCCN(C(=O)NCc2ccc(-c3ccccn3)cc2)C1 (configuration not stated) | – | > 10 | < 10 | 10 | 0.003 | 0.5 | 4 | – | – | < 10 | – | 47 | < 0.001 | 0.001 | –
O=C(O)CCC1(c2ccccc2C(F)(F)F)CCCN(C(=O)Nc2ccc(Cl)cc2)C1 (configuration not stated) | – | > 10 | > 10 | > 10 | 0.07 | > 30 | > 30 | – | – | > 10 | – | > 100 | < 0.001 | 0.016 | –
O=C(O)CC1(c2ccccc2)CCCN(C(=O)Nc2ccc(Cl)cc2)C1 (configuration not stated) | – | > 10 | > 10 | > 10 | 0.398 | > 30 | > 30 | – | – | > 10 | – | > 100 | 0.038 | 0.052 | –
O=C(Nc1ccc(Cl)cc1)N1CCCC(CCO)(c2ccccc2)C1 (configuration not stated) | – | > 10 | > 10 | 10 | 0.015 | 0.9 | 0.07 | – | – | < 10 | – | > 100 | < 0.001 | 0.001 | –
CC1(c2ccccc2)CCCN(C(=O)NCc2ccc(Cl)cc2Cl)C1 (configuration not stated) | – | < 10 | < 10 | – | 0.003 | 2 | 20 | – | – | > 10 | – | – | – | < 0.001 | < 10
NC(=O)CCC1(c2ccccc2)CCCN(C(=O)Nc2ccc(Cl)cc2)C1 (configuration not stated) | 116 | – | > 10 | > 10 | 0.026 | – | 7 | 0.88 | 4.4 | > 10 | 13 | > 100 | < 0.001 | – | –
O=C(O)CCCCC1(c2ccccc2)CCCN(C(=O)Nc2ccc(Cl)cc2)C1 (configuration not stated) | – | > 10 | > 10 | > 10 | 0.12 | > 30 | > 30 | – | – | > 10 | – | > 100 | < 0.001 | 0.005 | –
CC1(c2ccccc2)CCCN(C(=O)N[C@H]2C[C@@H]2c2ccccc2)C1 (some centres not stated) | – | > 10 | < 10 | – | 0.004 | 10 | 26 | – | – | < 10 | – | > 100 | < 0.001 | 0.001 | –
CNC(=O)CCC1(c2ccccc2)CCCN(C(=O)Nc2ccc(Cl)cc2)C1 (configuration not stated) | – | > 10 | 10 | > 10 | 0.032 | 4 | 8 | – | – | 10 | – | > 100 | < 0.001 | – | –
O=C(Nc1ccc(Cl)cc1)N1CCCC(CCc2nn[nH]n2)(c2ccccc2)C1 (configuration not stated) | 124 | > 10 | < 10 | 10 | 0.059 | – | 3 | 1.4 | 0.39 | > 10 | 0.17 | > 100 | < 0.001 | 0.005 | –
O=C(Nc1ccc(Cl)cc1)N1CCCC(CCCO)(c2ccccc2)C1 (configuration not stated) | – | > 10 | < 10 | > 10 | 0.01 | 5 | 6 | – | – | < 10 | – | > 100 | < 0.001 | 0.0013 | –
